Data published in ChEMBL document CHEMBL1909624, “BRN-103, a novel nicotinamide derivative, inhibits VEGF-induced angiogenesis and proliferation in human umbilical vein endothelial cells” (2011).
The source made the active and inactive calls. The rule behind the calls is not given here.

Experiments:
HUVEC [1] = test: Cytotoxicity against human HUVEC; assay type: functional
HUVEC [2] = test: Antiangiogenic activity in HUVEC assessed as decrease in VEGF-induced cell migration at 25 uM after 24 hrs by transwell migration assay; assay type: functional, cell-based; details: Homo sapiens
[3] = target: T1, Nitric oxide synthase 3 (Homo sapiens) (UniProt P29474); test: Inhibition of eNOS phosphorylation at […] in VEGF-stimulated HUVEC preincubated for 1 hr before VEGF induction measured after 1 hr by Western blot analysis
T1 sequence (whole entry): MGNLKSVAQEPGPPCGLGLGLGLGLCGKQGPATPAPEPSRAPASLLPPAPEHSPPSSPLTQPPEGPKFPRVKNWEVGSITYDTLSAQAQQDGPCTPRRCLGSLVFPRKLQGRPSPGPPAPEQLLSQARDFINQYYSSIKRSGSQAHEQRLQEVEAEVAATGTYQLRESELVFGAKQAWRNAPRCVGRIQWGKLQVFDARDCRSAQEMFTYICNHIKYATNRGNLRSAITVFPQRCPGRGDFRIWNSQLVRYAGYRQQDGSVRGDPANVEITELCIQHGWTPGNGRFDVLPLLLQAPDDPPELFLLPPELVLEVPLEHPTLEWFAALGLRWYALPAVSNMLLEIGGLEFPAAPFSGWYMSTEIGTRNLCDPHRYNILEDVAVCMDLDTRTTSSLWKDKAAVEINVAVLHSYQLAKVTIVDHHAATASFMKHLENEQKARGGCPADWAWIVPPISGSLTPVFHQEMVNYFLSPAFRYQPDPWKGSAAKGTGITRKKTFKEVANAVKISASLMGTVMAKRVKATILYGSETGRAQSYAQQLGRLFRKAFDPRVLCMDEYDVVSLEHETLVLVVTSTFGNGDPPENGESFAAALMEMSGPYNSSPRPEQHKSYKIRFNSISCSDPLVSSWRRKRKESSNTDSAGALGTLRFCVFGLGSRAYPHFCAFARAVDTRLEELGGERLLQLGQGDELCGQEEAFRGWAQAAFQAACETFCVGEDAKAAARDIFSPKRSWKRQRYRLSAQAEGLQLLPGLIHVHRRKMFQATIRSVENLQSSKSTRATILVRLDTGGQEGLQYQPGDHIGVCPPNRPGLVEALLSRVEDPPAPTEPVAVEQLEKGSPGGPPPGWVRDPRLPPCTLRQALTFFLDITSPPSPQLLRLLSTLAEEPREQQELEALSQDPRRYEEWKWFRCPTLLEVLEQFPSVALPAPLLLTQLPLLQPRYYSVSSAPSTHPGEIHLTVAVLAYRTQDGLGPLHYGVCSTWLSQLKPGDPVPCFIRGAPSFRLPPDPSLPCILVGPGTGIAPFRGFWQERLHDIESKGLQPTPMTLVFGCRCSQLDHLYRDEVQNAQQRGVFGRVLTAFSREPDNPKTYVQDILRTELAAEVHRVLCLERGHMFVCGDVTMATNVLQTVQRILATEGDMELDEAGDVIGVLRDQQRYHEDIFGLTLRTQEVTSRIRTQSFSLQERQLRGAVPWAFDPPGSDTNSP
Procedure, shortened: (§1)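 0.1% serum-starved HUVECs were pretreated with compound for 1 h, then given 10 ng/ml VEGF for 5 min (p-ERK), 30 min (p-AKT) or 1 h (p-eNOS). Lysates were Western-blotted with phospho-specific and total AKT, ERK and eNOS antibodies. Bands were quantified as the mean of three experiments with SD; ANOVA with Dunnett's test.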

HUVEC [4] = test: Antiangiogenic activity in VEGF-stimulated HUVEC assessed as inhibition of capillary tube formation preincubated for 1 hr measured after 6 hrs by photographic analysis; assay type: functional, cell-based; details: Homo sapiens
Procedure, shortened: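 HUVECs were pretreated with compound for 1 h, then seeded at 4–7 × 10⁴ cells on growth factor-reduced Matrigel in EBM with or without 10 ng/ml VEGF. After 6 h, tubes were photographed at ×100 and counted manually in low-power fields. Mean of three experiments with SD.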

HUVEC [5] = test: Antiangiogenic activity in HUVEC assessed as inhibition of VEGF-induced cell proliferation by BrdU incorporation assay; assay type: functional, cell-based; details: Homo sapiens
Procedure, shortened: (§2)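 DNA synthesis was measured by BrdU incorporation in 0.1% serum-starved HUVECs stimulated with VEGF, with or without compound. Incorporated BrdU was detected with an anti-BrdU monoclonal antibody using a commercial ELISA kit. Mean of three experiments with SD; ANOVA with Dunnett's post-hoc test.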

HUVEC [6] = test: Antiangiogenic activity in HUVEC assessed as decrease in VEGF-induced cell migration after 24 hrs by transwell migration assay; assay type: functional, cell-based; details: Homo sapiens
Procedure, shortened: (§3)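 HUVECs were seeded in a Boyden chamber on a porous membrane, with test compound in 0.1% EBM in the upper chamber and 10 ng/ml VEGF in the lower. After 24 h, cells that had crossed the pores were counted. Mean of three independent experiments with SD; ANOVA with Dunnett's post-hoc test.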

Aorta = test: Inhibition of VEGF-induced angiogenesis in C57BL/6 mouse aortic rings assessed as decrease in microvessel sprouting after 7 days; assay type: functional, tissue-based
HUVEC [7] = test: Inhibition of AKT phosphorylation at Ser-473 in VEGF-stimulated HUVEC preincubated for 1 hr before VEGF induction measured after 30 mins by Western blot analysis; assay type: cell-based; details: Homo sapiens; procedure, shortened: as §1
[8] = target: Vascular endothelial growth factor receptor 2 (Homo sapiens) (UniProt P35968); test: Inhibition of VEGFR2 phosphorylation at tyr-1175 in VEGF-stimulated HUVEC preincubated for 1 hr before VEGF induction measured after 5 mins by Western blot analysis
Chain of Vascular endothelial growth factor receptor 2 (Homo sapiens) (P35968 whole entry): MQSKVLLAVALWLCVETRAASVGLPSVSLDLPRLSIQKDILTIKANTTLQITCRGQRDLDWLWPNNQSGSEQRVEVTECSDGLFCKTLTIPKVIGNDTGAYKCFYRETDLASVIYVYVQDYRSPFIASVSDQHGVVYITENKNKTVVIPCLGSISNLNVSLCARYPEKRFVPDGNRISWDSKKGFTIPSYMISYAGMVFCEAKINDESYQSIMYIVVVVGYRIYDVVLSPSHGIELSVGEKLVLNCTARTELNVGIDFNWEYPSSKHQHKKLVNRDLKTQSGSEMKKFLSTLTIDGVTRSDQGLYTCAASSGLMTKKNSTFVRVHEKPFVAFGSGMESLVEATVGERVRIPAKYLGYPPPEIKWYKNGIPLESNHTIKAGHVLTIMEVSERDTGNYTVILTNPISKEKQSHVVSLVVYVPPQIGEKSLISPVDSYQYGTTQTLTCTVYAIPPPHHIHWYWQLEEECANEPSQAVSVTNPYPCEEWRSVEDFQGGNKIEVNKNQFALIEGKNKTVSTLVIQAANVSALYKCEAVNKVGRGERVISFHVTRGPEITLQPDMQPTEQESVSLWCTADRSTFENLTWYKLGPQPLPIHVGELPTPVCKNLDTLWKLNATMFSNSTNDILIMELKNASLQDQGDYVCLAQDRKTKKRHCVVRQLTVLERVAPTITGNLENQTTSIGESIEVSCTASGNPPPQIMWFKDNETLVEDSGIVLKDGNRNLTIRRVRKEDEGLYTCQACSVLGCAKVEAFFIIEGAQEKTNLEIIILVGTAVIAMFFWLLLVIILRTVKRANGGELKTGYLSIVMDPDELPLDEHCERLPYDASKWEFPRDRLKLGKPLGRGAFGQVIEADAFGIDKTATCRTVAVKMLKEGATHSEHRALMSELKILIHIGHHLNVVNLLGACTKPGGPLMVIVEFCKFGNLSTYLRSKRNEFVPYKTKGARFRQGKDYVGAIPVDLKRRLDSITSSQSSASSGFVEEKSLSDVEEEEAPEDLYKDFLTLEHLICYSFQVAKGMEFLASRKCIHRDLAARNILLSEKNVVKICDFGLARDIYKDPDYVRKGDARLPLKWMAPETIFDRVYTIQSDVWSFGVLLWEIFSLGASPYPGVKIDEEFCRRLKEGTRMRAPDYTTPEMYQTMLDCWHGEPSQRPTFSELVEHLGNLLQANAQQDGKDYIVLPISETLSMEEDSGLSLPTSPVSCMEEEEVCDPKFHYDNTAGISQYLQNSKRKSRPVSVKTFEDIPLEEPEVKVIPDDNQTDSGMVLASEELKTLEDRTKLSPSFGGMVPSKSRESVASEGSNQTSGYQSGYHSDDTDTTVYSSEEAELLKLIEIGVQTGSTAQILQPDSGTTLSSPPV
Procedure, shortened: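 HUVECs were pretreated with compound for 1 h, stimulated with 10 ng/ml VEGF for 5 min, and lysed. Western blot used an anti-phospho-VEGFR2 antibody, with total VEGFR and β-actin as internal controls. Blot representative of three separate experiments.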

HUVEC [9] = test: Antiangiogenic activity in HUVEC assessed as decrease in VEGF-induced cell migration at 10 uM after 24 hrs by transwell migration assay; assay type: functional, cell-based; details: Homo sapiens
HUVEC [10] = test: Inhibition of ERK phosphorylation at Thr202/Tyr204 in VEGF-stimulated HUVEC preincubated for 1 hr before VEGF induction measured after 5 mins by Western blot analysis; assay type: cell-based; details: Homo sapiens; procedure, shortened: as §1
HUVEC [11] = test: Antiangiogenic activity in HUVEC assessed as decrease in VEGF-induced cell migration after 24 hrs by wound healing assay; details: Homo sapiens
HUVEC [12] = test: Inhibition of ERK phosphorylation at Thr202/Tyr204 in VEGF-stimulated HUVEC at 1 uM preincubated for 1 hr before VEGF induction measured after 5 mins by Western blot analysis; assay type: cell-based; details: Homo sapiens; procedure, shortened: as §1
[13] = target: T1, Nitric oxide synthase 3 (Homo sapiens); test: Inhibition of eNOS phosphorylation at […] in VEGF-stimulated HUVEC at 1 uM preincubated for 1 hr before VEGF induction measured after 1 hr by Western blot analysis; procedure, shortened: as §1
HUVEC [14] = test: Inhibition of AKT phosphorylation at Ser-473 in VEGF-stimulated HUVEC at 1 uM preincubated for 1 hr before VEGF induction measured after 30 mins by Western blot analysis; assay type: cell-based; details: Homo sapiens; procedure, shortened: as §1
HUVEC [15] = test: Antiangiogenic activity in HUVEC assessed as inhibition of VEGF-induced cell proliferation at 1 uM by BrdU incorporation assay; assay type: functional, cell-based; details: Homo sapiens; procedure, shortened: as §2
HUVEC [16] = test: Antiangiogenic activity in HUVEC assessed as decrease in VEGF-induced cell migration at 1 uM after 24 hrs by transwell migration assay; assay type: functional, cell-based; details: Homo sapiens; procedure, shortened: as §3
HUVEC [17] = test: Antiangiogenic activity in HUVEC assessed as decrease in VEGF-induced cell migration at 50 uM after 24 hrs by transwell migration assay; assay type: functional, cell-based; details: Homo sapiens

O=C(Nc1cccc(Cl)c1)c1cccnc1NC1CCN(CO)CC1
IC90 (HUVEC [1]): 29.2 µM
Activity (HUVEC [2]): Active

O=C(Nc1cccc(Cl)c1)c1cccnc1NC1CCN(Cc2ccccc2)CC1
inhibition [3]: Dose-dependent effect
IC90 (HUVEC [1]): 9.42 µM
inhibition (HUVEC [4]): Dose-dependent effect
inhibition (HUVEC [5]): Dose-dependent effect
Activity (HUVEC [6]): Dose-dependent effect
inhibition (Aorta): Dose-dependent effect
inhibition (HUVEC [7]): Dose-dependent effect
inhibition [8]: Dose-dependent effect
Activity (HUVEC [9]): Active
inhibition (HUVEC [10]): Dose-dependent effect
Activity (HUVEC [11]): Dose-dependent effect

CCN(CC)CCNC(=O)c1c(C)[nH]c(/C=C2\C(=O)Nc3ccc(F)cc32)c1C [SUNITINIB]
inhibition (HUVEC [12]): Active
IC90 (HUVEC [1]): 1 µM
inhibition [13]: Active
inhibition (HUVEC [14]): inactive
inhibition (HUVEC [15]): Active
Activity (HUVEC [16]): Active

O=C(Nc1cccc(Cl)c1)c1cccnc1NC[C@@H]1CN(Cc2ccc(F)cc2)C(=O)CO1
Activity (HUVEC [17]): Active
IC90 (HUVEC [1]): > 50 µM

COc1ccc(C(=O)N2CCN(c3ncccc3C(=O)Nc3cccc(Cl)c3)CC2)cc1
Activity (HUVEC [17]): Active
IC90 (HUVEC [1]): > 50 µM

O=C(Nc1cccc(Cl)c1)c1cccnc1N1CCN(C(=O)c2cccc(F)c2)CC1
Activity (HUVEC [17]): Active
IC90 (HUVEC [1]): > 50 µM
